Measurements pooled from the literature.
Lines come from different studies, so protocols differ.
Target: Carbonic anhydrase 12 (CA12, Homo sapiens, UniProt O43570)
Read-out: enzyme activity
Mode: inhibitor

SMILES | technique | measurement | result
Cc1ccc(OC(=O)c2ccc(=O)oc2)cc1 | stopped-flow | Ki | 1830 nM
CS(=O)(=O)Nc1ccc(Nc2nc(-c3cc4cc(Br)ccc4oc3=O)cs2)cc1Oc1ccccc1 | absorbance | IC50 | 610 nM
Cc1cc(=O)oc2cc(OCCCCSC#N)ccc12 | stopped-flow | Ki | 54.2 nM
NS(=O)(=O)c1ccc(-c2ccc(Nc3ccncc3)cc2)cc1 | absorbance | IC50 | 880 nM
COc1ccc(-n2cc(COC(=O)c3ccc(=O)oc3)nn2)cc1 | stopped-flow | Ki | 54800 nM
NS(=O)(=O)c1ccc(-c2ccc(Nc3ccc(F)c(Cl)c3)cc2)cc1 | absorbance | IC50 | 2780 nM
CS(=O)(=O)Nc1ccc(Nc2nc(-c3cc4ccccc4oc3=O)cs2)cc1Oc1ccccc1 | absorbance | IC50 | 790 nM
CC1CCCCC1OC(=O)c1ccc(=O)oc1 (stereo not shown) | stopped-flow | Ki | 82800 nM
COc1ccc2oc(=O)c(-c3csc(Nc4ccc(C(=O)O)cc4)n3)cc2c1 | absorbance | IC50 | 1880 nM
N#CSCCCCOc1ccc2c(-c3ccccc3)cc(=O)oc2c1 | stopped-flow | Ki | 234 nM
